Bioassay records from PubChem.
PERK inhibitor = block of dimerizer-induced PERK translation repression, primary screen, PERK inhibitor project, CHO PERK-DD cells, SEAP luminescence, HTS; Eukaryotic translation initiation factor 2-alpha kinase 3 (Homo sapiens), Q9NZJ5; CHO PERK-DD fusion, SEAP luminescence translation reporter; inhibition, % at 5.6 µM; 220,000 compounds, 0.17% hits;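 active means inhibition above the mean inhibition of all tested compounds plus 3 SD, set separately per screening campaign, cut at about 2.9% in these data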;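 further: PERK kinase domain activated by AP20187 dimerizer at 100 nM; 0% = DMSO with dimerizer and 100% = rapamycin at 8.4 µM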
NF-kB expr up = activators of NF-kB expression in neurons, primary screen, cell-based, HTS | human neuronal cells, NF-kB reporter expression; hits give high values | fold change at 12.5 µM | 190,000 compounds, 1.6% hits | AID 1239, 2008; in the data active means fold change above about 3.3
AHR activator = AHR activators, primary screen, cell-based, luminescence, luciferase reporter, human. Aryl hydrocarbon receptor (Homo sapiens), P35869. AHR-responsive luciferase reporter cells. activation, % at 5 µM. 320,000 compounds, 2.5% hits. AID 2796, 2010; in the data active means activation above about 47%;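 further: 0% = vehicle wells and 100% = reference agonist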
Target sequence (P35869 whole entry, looked up): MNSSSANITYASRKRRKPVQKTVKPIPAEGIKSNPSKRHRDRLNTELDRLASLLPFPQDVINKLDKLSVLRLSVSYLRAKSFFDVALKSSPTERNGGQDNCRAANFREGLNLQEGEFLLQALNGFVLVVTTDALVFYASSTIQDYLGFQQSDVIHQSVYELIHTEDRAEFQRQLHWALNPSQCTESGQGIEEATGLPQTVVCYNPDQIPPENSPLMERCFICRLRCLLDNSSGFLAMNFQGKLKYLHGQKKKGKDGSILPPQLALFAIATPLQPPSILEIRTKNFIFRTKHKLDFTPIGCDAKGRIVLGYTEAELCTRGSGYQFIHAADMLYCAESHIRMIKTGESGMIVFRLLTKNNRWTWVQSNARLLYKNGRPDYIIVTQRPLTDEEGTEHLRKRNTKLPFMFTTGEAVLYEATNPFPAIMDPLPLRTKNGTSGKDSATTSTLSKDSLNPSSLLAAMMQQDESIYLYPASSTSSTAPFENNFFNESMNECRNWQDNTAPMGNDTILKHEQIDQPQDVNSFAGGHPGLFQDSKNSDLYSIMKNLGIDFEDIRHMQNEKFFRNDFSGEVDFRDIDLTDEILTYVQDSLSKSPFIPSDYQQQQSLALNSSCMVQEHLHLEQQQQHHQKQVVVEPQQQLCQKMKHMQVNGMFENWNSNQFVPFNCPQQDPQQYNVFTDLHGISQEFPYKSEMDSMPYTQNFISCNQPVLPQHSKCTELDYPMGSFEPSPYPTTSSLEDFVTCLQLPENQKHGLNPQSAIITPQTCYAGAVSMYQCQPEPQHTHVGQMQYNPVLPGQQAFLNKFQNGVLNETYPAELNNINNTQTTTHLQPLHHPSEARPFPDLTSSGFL
Mdm2 ligase inh = MDM2-luciferase reporter signal enhancers, primary screen, MDM2 E3 ligase inhibitor project, cell-based, luminescence, 1536-well; E3 ubiquitin-protein ligase Mdm2 (Homo sapiens), Q00987; cell-based MDM2 ubiquitination luciferase reporter, 2 h; 0 = plate control, 100 = twice control, blank-subtracted; signal enhancement, % at 5 µM; 210,000 compounds, 0.11% hits; AID 1230, 2008;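 active means signal enhancement of 30% or more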;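 further: luminescence tracks abundance of the self-degrading MDM2-luciferase fusion protein; higher signal means inhibition of MDM2 E3 ligase activity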
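Material: stable MDM2–luciferase fusion reporter cells / Quantity: 2000 cells/well / Dosing: single 5 µM compound dose, 0.2% final DMSO / Buffer or medium: DMEM / Schedule: 4 h cell settling then 2 h compound exposure, 37 °C / Detection: luminescence with SteadyLite reagent, 15 min at room temperature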
APP 5'UTR act = activators of APP 5'UTR luciferase reporter, primary screen, SH-SY5Y cells. SH-SY5Y APP 5'UTR luciferase reporter, luminescence; zero percent = DMSO vehicle wells. activation, % at 2 µM. 190,000 compounds, 1% hits. AID 1276, 2008;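 active means activation above a set limit, based on mean plus 3 SD of controls, cut at about 140% in these data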
STAT1 activator = STAT1 signaling activators, primary screen, cell-based, HTS, luciferase reporter; NIH 3T3 STAT1-luciferase reporter, IFN-gamma, luminescence; 100% = IFN-gamma alone, no compound; activation (% of control), % at 5.5 µM; 200,000 compounds, 2.6% hits;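 active means activation above the screen-wide mean activation plus 3 SD, cut at about 130% in these data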;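 further: raw ratio to IFN-gamma control signal so 100% means no change and 0% no light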
AHR act cf = AHR activators, confirmation, cell-based, luminescence, luciferase reporter, human; 2,300 compounds, 87% hits; shares compounds with AHR activator; activation, % at 9 µM; human cells, AHR-responsive luciferase reporter; in the data active means activation above about 49%;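 further: HepG2 hepatoma cells carrying a DRE-driven firefly luciferase reporter; 0% = vehicle wells and 100% = reference agonist wells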
PXR counter = human PXR activators, counter-screen for AHR activator project, cell-based, luciferase luminescence | shares compounds with AHR activator | cell-based PXR reporter | activation, % at 11.6 µM | 2,300 compounds, 88% hits; in the data active means activation above about 11%;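 further: human hepatoma DPX-2 cells expressing full-length human PXR; 0% = DMSO and 100% = reference agonist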
Active calls of the source: *; · = not tested or not shown. A selection: hits, their analogues and other compounds. The true share with any hit is near 4.5%.

SMILES	PERK inhibitor	NF-kB expr up	AHR activator	Mdm2 ligase inh	APP 5'UTR act	STAT1 activator	AHR act cf	PXR counter
c1ccc(-c2ccc3c(c2)c2c4n3CCN=C4CCC2)cc1	0	0.98	93*	-10	4	99	84*	11*
Cc1nccc(-c2ccc(-n3cnc4ccccc43)cc2)n1	-1	0.9	83*	-12	·	100	63*	·
C=CCn1c(SCC)nc2sc3c(c2c1=O)CCc1ccccc1-3	0	1.2	18	-7	-9	101	·	·
CC(=O)c1sc(-c2cccc(Cl)c2)nc1C	0	1.4	1	9	16	108	·	·
Cc1c(C(=O)NCc2ccccn2)oc2c(Cl)cccc12	·	·	87*	·	·	·	132*	50*
Nc1c2nc(-c3ccccc3Cl)[nH]c(=O)c2nc(=O)n1-c1ccccc1	0	·	87*	·	·	·	95*	19*
CC(C)(C)/C(O)=C/c1nc2ccccc2oc1=O	1	2.2	7	-5	-17	95	·	·
CSc1ncc(C(=O)Nc2ccc(Cl)cc2)c(C)n1	·	·	94*	·	·	·	100*	·
Cc1nn(Cc2ccc(F)cc2)c(Cl)c1/C=N/NC(=O)c1ccccc1	1	1.1	15	-8	1	126	·	·
CC(=O)c1c(C)nc(-c2ccc(Cl)cc2)nc1N=CN(C)C	0	2.5	90*	3	99	118	98*	35*
O=C1NC(c2ccc(Br)cc2)Nc2ccccc21 (stereo unspecified)	·	·	80*	·	·	·	62*	22*
COc1ccc(NC(=O)Nc2cccc3c2O[C@H](CN(C)S(=O)(=O)c2cn(C)cn2)[C@@H](C)CN([C@H](C)CO)C3=O)cc1	·	·	0	·	·	·	·	·
C=C(c1ccccc1C)[n+]1ccccc1	·	·	0	·	·	·	·	·
O=C(Nc1ccc(Br)cc1)c1cccc(-n2cnnn2)c1	·	·	91*	·	·	·	103*	29*
COc1ccc(C(=O)Nc2ccc3ccccc3c2)c(OC)c1	·	·	85*	·	·	·	96*	9
CC(=O)c1oc2ccccc2c1N	0	1.5	7	-10	0	100	·	·
CS(=O)(=O)c1ccc(Cl)c(C(=O)Nc2ccc3nc(N4CCOCC4)sc3c2)c1	·	·	28	·	·	·	·	·
CCN1CCn2c3c(c4cc(Cl)ccc42)CCCC31 (stereo unspecified)	0	0.97	118*	-17	10	102	62*	48*
Brc1cccc2sc(N3CCN(c4ccccc4)CC3)nc12	0	1.1	91*	-1	14	117	108*	18*
Cc1cc(C)n(CC(=O)c2ccccc2)c(=O)c1C#N	0	1.2	100*	1	7	96	105*	22*
Cc1cc2cc(C)c(NCCNC(=O)c3cccs3)nc2cc1C	0	1	97*	-16	-20	97	64*	22*
O=C(NN1CC(C(=O)OCc2ccccc2F)CC1=O)c1ccccc1 (stereo unspecified)	·	·	3	·	·	·	·	·
Cc1cccc(CSc2nnc(-c3cccs3)n2Cc2ccco2)c1	-1	1	2	5	-2	99	·	·
COc1ccc(S(=O)(=O)Nc2cc3c(C(C)=O)c(C)oc3c3ccccc23)cc1	-1	2.5	92*	-21	-92	99	76*	255*
Oc1[nH]c2ccccc2c1N=Nc1ncnc2c1oc1ccccc12	1	·	7	-15	·	·	·	·
SMILES	PERK inhibitor	NF-kB expr up	AHR activator	Mdm2 ligase inh	APP 5'UTR act	STAT1 activator	AHR act cf	PXR counter
Cc1ccc2nc(NCc3ccccc3)[nH]c2c1	-1	4.8*	84*	-15	-10	116	55*	208*
CSc1ccccc1OCc1cc(C(=O)N2CCCC(C)C2)no1 (stereo unspecified)	·	·	11	·	·	·	·	·
C=CCn1cc(/C=N/NC(=O)COc2cccc3cccnc23)c2ccccc21	0	0.96	82*	-5	0	112	36	38*
COc1cccc(NC(=O)c2cc3ccccc3o/c2=N\O)c1	·	·	0	·	·	·	·	·
CC(C)(C)NC(=O)COc1coc(CN2CCN(C(=O)c3ccco3)CC2)cc1=O	·	·	-3	·	·	·	·	·
CN1CCc2c(sc3c2C(=O)NC(c2ccc4c(c2)OCO4)N3)C1 (stereo unspecified)	·	·	27	·	·	·	·	·
CSCC[C@H](NC(=O)[C@@H]1CSC2c3ccccc3C(=O)N21)C(=O)NCc1ccco1 (stereo partly specified)	·	·	4	·	·	·	·	·
COc1ccc(C(=O)c2oc3ccccc3c2N)cc1	1	2.1	82*	5	31	120	133*	12*
Cc1csc(-c2coc3cc(O)cc(C)c3c2=O)n1	0	2.1	95*	-32	38	124	126*	21*
COc1ccc(-n2nnnc2/C=C\Nc2ccc(C)cc2)cc1	-1	·	1	-12	·	·	·	·
O=C1CCN(Cc2ccccc2)C=C1c1ccc(C(F)(F)F)cc1	·	·	108*	·	·	·	102*	119*
Cc1ccc(C(=O)NCC(=O)OC(C)C(=O)NC2CCCCC2C)cc1C (stereo unspecified)	·	·	-2	·	·	·	·	·
Cc1cccc(-n2ncc3c(Nc4ccc(F)cc4)ncnc32)c1	·	·	-9	·	·	·	·	·
Cc1cc(C)c2c(N)c(-c3nnc(SCc4ccc(Cl)cc4)n3C)sc2n1	1	·	4	-11	·	·	·	·
O=C(N/N=C\c1cn[nH]c1-c1ccccc1)c1cccs1	0	1.1	30	5	-1	120	·	·
CC1(C)CNC(=O)c2sc(NC(=O)c3ccccc3)nc2C1	0	2.1	22	-5	34	126	·	·
COc1ccc(NC(=O)Nc2cccnc2)c(OC)c1	1	0.99	91*	-17	23	99	115*	12*
Cc1ccc(O)c(C2=Nc3ccccc3N=C(c3cccs3)C2)c1	0	1.1	26	-3	-7	103	·	·
N/C(=N\OC(=O)c1ccc(Cl)cc1[N+](=O)[O-])c1cccnc1	0	·	90*	-16	·	·	91*	15*
CCC(C)C(=O)Nc1nc(C)c(-c2csc(Nc3cc(OC)ccc3OC)n2)s1 (stereo unspecified)	-1	0.69	83*	-15	-9	112	61*	53*
